In PMC6410374 (Biomaterials science, 2019):

Columns and labels:
humans = conditions: very low doses; idiosyncratic thrombocytopenia purpura; ref [13]; cited from earlier work
[1] = tested on: CD8 T cells from humans exposed to the human polyomavirus 2 protein; conditions: T cells of patients exposed to the virus; HLA-A*0201; ref [35]; cited from earlier work
IgG = conditions: read-out: binding constant for IgG; ref [20]; cited from earlier work
IgG^800 = experiment: In vivo IgG^800 retention in mouse footpads; design: species or system C57BL/6 mice
Summary of the method: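 Female C57BL/6 mice, 8–12 weeks old, under isoflurane (5% induction, 3% maintenance). Fluorescent IgG800 premixed with peptide coacervate or EAK was injected subcutaneously into one footpad (28G needle) without hair removal. Imaged before injection and every two days with near-infrared imaging at 255 μm resolution. Injection-site ROI was normalized to a non-injected background ROI; the 5-min signal was set as 100% (0.065 μg/μl). Ex vivo scans were taken at 800 channel.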

[2] = target: fluorescein-labeled rabbit polyclonal IgG (Oryctolagus cuniculus, UniProt P01870); experiment: Microplate-based titration of IgG against Z15_EAK/EAK coacervate; type: binding; conditions: constant concentration of EAK; data not shown
[3] = Congo red absorbance / fibrillization; type: physicochemical; conditions: EAK: upon exposure to high ionic strengths
Summary of the method: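 Congo red (1×, diluted from 10X stock in PBS) incubated with peptide for at least 1 h. Absorbance scanned across 400–600 nm on a microplate reader with 0 ms settle time. Peak position and shift read from spectra, with repeat scans over time.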

Sequence of fluorescein-labeled rabbit polyclonal IgG (P01870 101-323 limits assumed): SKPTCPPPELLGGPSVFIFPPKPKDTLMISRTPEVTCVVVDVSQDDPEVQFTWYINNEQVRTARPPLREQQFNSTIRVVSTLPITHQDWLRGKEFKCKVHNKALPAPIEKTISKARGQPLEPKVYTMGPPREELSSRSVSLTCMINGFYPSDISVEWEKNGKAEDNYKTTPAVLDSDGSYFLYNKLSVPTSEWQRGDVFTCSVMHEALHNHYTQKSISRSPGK

**Q.** Which “safety in phase-I clinical trials” value (humans) does the source give for “PRTX-100: Highly purified SpA developed as a therapeutic for idiosyncratic thrombocytopenia purpura” here?
**A.** safe

**Q.** Which “T cell recall in vitro” value [1] does the source give for RIPLPNLNEDLTCGN here?
**A.** recalled in vitro

**Q.** Which Kd (IgG) does the source give for “SpA: 42-kDa protein consisting of five homologous Fc-binding domains (E, D, A, B and C)” here?
**A.** ~20 nM

**Q.** Which “IgG^800 retained in footpad” value (IgG^800; after 4 days, 5 min signal = 100%) does the source give for AEAEAKAKAEAEAKAK here?
**A.** 8%

**Q.** And the “antibody in draining lymph node” value (IgG^800; footpad injection, day 28)?
**A.** found in the draining lymph node

**Q.** What about the “affinity constants of IgG titrated against EAK” value [2] of the same substance?
**A.** ambiguous affinity constants

**Q.** And the fibril formation kinetics [3]?
**A.** almost instantaneously
